Test results as given in ChEMBL document CHEMBL3608245, “Boronic acid-containing aminopyridine- and aminopyrimidinecarboxamide CXCR1/2 antagonists: Optimization of aqueous solubility and oral bioavailability” (Bioorg Med Chem Lett, 2015).
Values after ≈ are worked out from the molar mass of the structure shown. Active and inactive are the calls of the source. The calls are words filed in the database; no cut-off is given here.

What was measured:
[1] = target: T1, C-X-C chemokine receptor type 1 (Homo sapiens, UniProt P25024); test: Antagonist activity at CXCR1 (unknown origin) transfected in RBL cells assessed as inhibition of IL-8-mediated intracellular calcium release preincubated for 30 mins followed by IL-8 addition by FLUO-4AM-based fluorescent microplate reader analysis; format: functional, cell-based
T1 sequence (P25024 whole entry): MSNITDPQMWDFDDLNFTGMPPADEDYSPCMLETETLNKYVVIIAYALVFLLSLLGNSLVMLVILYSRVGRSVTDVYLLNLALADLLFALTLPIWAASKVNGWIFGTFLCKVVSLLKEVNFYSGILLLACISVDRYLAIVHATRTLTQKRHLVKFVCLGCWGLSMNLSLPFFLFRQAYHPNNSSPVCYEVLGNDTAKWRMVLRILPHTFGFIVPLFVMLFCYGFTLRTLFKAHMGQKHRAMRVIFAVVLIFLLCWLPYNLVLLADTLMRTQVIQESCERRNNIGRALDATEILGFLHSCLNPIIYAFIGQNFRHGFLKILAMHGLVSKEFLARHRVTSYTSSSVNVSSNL
In short: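 RBL cells stably expressing CXCR1 were preincubated 30 min with compound, then stimulated with IL8. Intracellular calcium release read by FLUO-4AM fluorescence on a microplate reader. IC50 from triplicate experiments, mean ± SE.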

[2] = target: T2, C-X-C chemokine receptor type 2 (Homo sapiens, UniProt P25025); test: Antagonist activity at CXCR2 (unknown origin) transfected in RBL cells assessed as inhibition of IL-8-mediated intracellular calcium release preincubated for 30 mins followed by IL-8 addition by FLUO-4AM-based fluorescent microplate reader analysis; format: functional, cell-based
T2 sequence (P25025 whole entry): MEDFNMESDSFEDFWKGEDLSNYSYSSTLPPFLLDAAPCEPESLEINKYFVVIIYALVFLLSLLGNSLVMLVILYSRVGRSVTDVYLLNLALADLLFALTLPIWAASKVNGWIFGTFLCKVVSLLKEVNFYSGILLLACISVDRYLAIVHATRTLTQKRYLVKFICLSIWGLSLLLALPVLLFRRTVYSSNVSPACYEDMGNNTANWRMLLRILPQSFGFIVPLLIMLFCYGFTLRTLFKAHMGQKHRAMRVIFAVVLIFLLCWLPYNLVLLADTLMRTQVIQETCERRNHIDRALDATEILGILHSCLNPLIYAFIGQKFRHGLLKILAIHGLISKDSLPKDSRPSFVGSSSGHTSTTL

[3] = test system: Rattus norvegicus; test: Antiinflammatory activity in Sprague-Dawley rat ozone model of pulmonary inflammation assessed as reduction in neutrophil influx at 1 mg/kg, iv after 24 hrs by Wright-Giemsa staining assay; format: functional, organism-based
In short: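 Sprague-Dawley rats, n = 4 per cohort, received a single iv dose at t = 0 in DMA/PEG400/0.9% saline (40:40:20). Vehicle groups were kept in air (negative) or 1 ppm ozone (positive), and treated groups in ozone, each for 4 h. At 24 h the rats were sacrificed and BALF was collected. Cells were spun down, Wright-Giemsa stained and neutrophils counted.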

[4] = Metabolic stability in human plasma assessed as compound remaining at 1 uM measured at 24 hrs by LC-MS/MS analysis; format: ADME, cell-free; settings: read-out: Stability
In short: (§1)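 Compound at 1 µM was incubated in human plasma at 37°C for up to 24 h. Samples were taken at 0, 1, 4 and 24 h and analysed by LC-MS/MS, with results reported as % remaining.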

[5] = Metabolic stability in human plasma assessed as compound remaining at 1 uM measured at 1 hr by LC-MS/MS analysis; format: ADME, cell-free; settings: read-out: Stability; in short: as §1
[6] = Solubility of the compound in 0.1 N HCl; format: physicochemical; settings: buffer
[7] = Metabolic stability in human plasma assessed as compound remaining at 1 uM measured at 4 hrs by LC-MS/MS analysis; format: ADME, cell-free; settings: read-out: Stability; in short: as §1
[8] = test system: Rattus norvegicus; test: AUC in rat at 1 mg/kg, iv by LC-MS/MS analysis; format: ADME, organism-based; settings: in vivo
In short: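 Rats dosed intravenously at 1 mg/kg in DPS vehicle (dimethylacetamide/PEG400/0.9% saline 40:40:20). Plasma concentrations measured by LC-MS/MS against a calibration curve of test compound spiked in rat plasma, run alongside the samples; AUC given in μmol·hr/L.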

[9] = Oral bioavailability in rat at 1 mg/kg by LC-MS/MS analysis; format: ADME, organism-based; settings: in vivo
In short: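 Rats were dosed at 1 mg/kg both intravenously (vehicle dimethylacetamide/PEG400/0.9% saline 40:40:20) and by oral gavage (vehicle 0.1 N HCl or Labrasol, depending on compound). Plasma levels were measured by LC-MS/MS against a calibration curve of compound spiked into rat plasma, run alongside the samples. Oral and IV AUC are reported in μmol·hr/L.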

[10] = test system: Rattus norvegicus; test: AUC in rat at 1 mg/kg, po by LC-MS/MS analysis; format: ADME, organism-based; settings: in vivo
[11] = target: T3, Interleukin-8 receptors, CXCR1/CXCR2 (Homo sapiens, UniProt P25025+P25024); test: Antagonist activity at CXCR1/CXCR2 in isolated human PMN assessed as inhibition of IL-8-mediated intracellular calcium flux; format: functional, cell-based
T3 sequence (P25025 whole entry): T2 sequence (P25025 whole entry)
T3 sequence (P25024 whole entry): T1 sequence (P25024 whole entry)
In short: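 Isolated human neutrophils (PMNs); inhibition of calcium flux with IL8 as agonist; IC50 reported as mean ± SE from triplicate experiments.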

[12] = test system: Plasma; test: Metabolic stability in rat plasma; format: ADME, cell-free

| Structure (SMILES) | IC50 [1] | IC50 [2] | other results |
| --- | --- | --- | --- |
| NCCN(Cc1ccc(B(O)O)cn1)c1ncc(C(=O)Nc2ccc(F)cc2)cn1 | > 5 µM | > 5 µM |  |
| CN(Cc1ccc(B(O)O)cc1)c1ncc(C(=O)Nc2ccc(F)cc2)cn1 | 0.681 µM | 0.121 µM |  |
| CN(Cc1cccc(B(O)O)c1)c1ncc(C(=O)Nc2ccc(F)cc2)cn1 | 2.5 µM | 2.5 µM |  |
| O=C(Nc1ccc(F)cc1)c1ccc(N(Cc2ccccn2)Cc2ccc(B(O)O)cn2)nc1 | > 5 µM | 4.85 µM |  |
| CN(Cc1ccccc1B(O)O)c1ccc(C(=O)Nc2ccc(F)cc2)cn1 | > 5 µM | > 5 µM |  |
| CN(Cc1ccc(B(O)O)cc1)c1ccc(C(=O)Nc2ccc(F)cc2)cn1 | 1.4 µM | 1.1 µM |  |
| O=C(O)CN(Cc1ccc(B(O)O)cn1)c1ncc(C(=O)Nc2ccc(F)cc2)cn1 | > 5 µM | > 5 µM |  |
| O=C(Nc1ccc(F)cc1)c1ccc(N(Cc2ccc(B(O)O)cn2)CC2CCOCC2)nc1 | > 5 µM | 2.3 µM |  |
| O=C(Nc1ccc(F)cc1)c1ccc(NCc2ccccc2B(O)O)nc1 | > 5 µM | > 5 µM |  |
| O=C(Nc1ccc(F)cc1)c1ccc(N(Cc2ccccc2)Cc2ccc(B(O)O)cn2)nc1 | 0.326 µM | 0.298 µM |  |
| O=C(Nc1ccc(F)cc1)c1ccc(NCc2ccc(B(O)O)cc2)nc1 | 4.3 µM | 2.2 µM |  |
| O=C(Nc1ccc(F)cc1)c1cnc(N(Cc2ccccc2)Cc2ccc(B(O)O)cn2)nc1 | 0.007 µM | 0.004 µM | Activity [3]: Active; remaining at 24 h, 1 µM [4]: 62%; remaining at 1 h, 1 µM [5]: 90%; solubility [6]: 500 µg/mL (≈ 1090 µM); remaining at 4 h, 1 µM [7]: 71%; AUC [8]: 4.37 µM·h; bioavailability [9]: 24%; AUC [10]: 1.15 µM·h; IC50 [11]: 0.185 µM; Stability [12]: Stable |
| CN(Cc1cccc(B(O)O)c1)c1ccc(C(=O)Nc2ccc(F)cc2)cn1 | 4.1 µM | 0.41 µM |  |
| O=C(Nc1ccc(F)cc1)c1cnc(N(Cc2ccccn2)Cc2ccc(B(O)O)cn2)nc1 | 2.05 µM | 4.31 µM |  |
| O=C(Nc1ccc(F)cc1)c1ccc(SCc2cc(OC(F)(F)F)ccc2B(O)O)nc1 |  |  | Activity [3]: Active; remaining at 24 h, 1 µM [4]: 2%; remaining at 1 h, 1 µM [5]: 62%; solubility [6]: Insoluble; remaining at 4 h, 1 µM [7]: 34%; AUC ([10]; BLD = below limit of detection): BLD; Stability [12]: Stable |
| O=C(Nc1ccc(F)cc1)c1cnc(N(Cc2ccc(B(O)O)cn2)Cc2ccco2)nc1 | 0.444 µM | 0.655 µM |  |
| O=C(Nc1ccc(F)cc1)c1cnc(NCc2ccc(B(O)O)cc2)nc1 | 1.7 µM | 2.6 µM |  |
| CN(Cc1ccc(B(O)O)cn1)c1ncc(C(=O)Nc2ccc(F)cc2)cn1 | 1.7 µM | 0.933 µM |  |
| CN(Cc1ccc(B(O)O)cn1)c1ccc(C(=O)Nc2ccc(F)cc2)cn1 | 1.7 µM | 0.081 µM |  |
| CN(Cc1ccccc1B(O)O)c1ncc(C(=O)Nc2ccc(F)cc2)cn1 | > 5 µM | > 5 µM |  |
| O=C(Nc1ccc(F)cc1)c1ccc(NCc2cccc(B(O)O)c2)nc1 | 0.611 µM | 0.733 µM |  |
| O=C(Nc1ccc(F)cc1)c1cnc(NCc2cccc(B(O)O)c2)nc1 | 1.34 µM | 0.918 µM |  |
| O=C(Nc1ccc(F)cc1)c1ccc(N(Cc2ccc(B(O)O)cn2)Cc2ccco2)nc1 | 0.0033 µM | 0.021 µM |  |
